Data on four molecules can be found in ChEMBL document CHEMBL2029280, “3-fluoro- and 3,3-difluoro-3,4-dideoxy-KRN7000 analogues as new potent immunostimulator agents: total synthesis and biological evaluation in human invariant natural killer T cells and mice” (2012).

Active and inactive are the calls of the source. The rule behind the calls is not given here.

Assay [1] relates to MAD11. The experiment in a line: Activation of Hela cell expressing human CD1D-TCR in human MAD11 cells assessed as TH1-mediated TNFalpha secretion after 6 hrs relative to control. Format: cell-based. A digest of the protocol: (§1)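 Human CD1d-transduced HeLa or Namalwa cells, 30000/well, incubated overnight at 37 °C with graded glycolipid (DMSO), washed twice, then cocultured 6 h at 37 °C with 15000 Vα24+/Vβ11+ human iNKT cells in RPMI without IL-2. TNF-α in cell-free supernatant measured by WEHI 164 cytotoxicity (MTT). No-glycolipid background subtracted. Mean of triplicates; at least 3 experiments.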

Assay [2] deals with Namalwa. The experiment in a line: Activation of Namalwa cell expressing CD1D-TCR in human MAD11 cells assessed as TH1-mediated TNFalpha secretion after 6 hrs relative to control. Format: cell-based. A digest of the protocol: as §1
Assay [3] concerns MAD11. The experiment in a line: Activation of Hela cell expressing human CD1D-TCR in human MAD11 cells assessed as TH1-mediated IFN-gamma secretion after 6 hrs by ELISA relative to KRN7000. Format: cell-based. A digest of the protocol:
(§2)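 APCs (hCD1d-transduced HeLa or Namalwa) plated 30000/well, loaded overnight at 37 °C with glycolipid titration in DMSO, washed twice. Vα24/Vβ11-sorted human iNKT line (15000 cells, no IL-2) added for 6 h at 37 °C. Supernatant IFN-γ measured by ELISA. No-glycolipid background subtracted. Mean of triplicates, SD shown. KRN7000 reference; untransduced APCs as negative control.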
On the technique in general: In an ELISA, binding on a coated surface is turned into a signal by an enzyme label.

Assay [4] concerns Namalwa. Description: Activation of Namalwa cell expressing CD1D-TCR in human MAD11 cells assessed as TH2-mediated IL-13 secretion after 48 hrs by ELISA relative to KRN7000. In kind it is functional, cell-based. An outline of the steps: (§3)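 The hCD1d-transduced HeLa or Namalwa presenting cells were plated at 7500/well and pulsed overnight at 37 °C with increasing glycolipid concentrations in DMSO, then washed. 15000 sorted human iNKT cells were added without IL-2 for 48 h at 37 °C. IL-13 in supernatant was measured by ELISA, minus background without glycolipid. Triplicate mean ± SD, with KRN7000 as reference.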

Assay [5] relates to MAD11. The experiment in a line: Activation of Hela cell expressing human CD1D-TCR in human MAD11 cells assessed as TH2-mediated IL-13 secretion after 48 hrs by ELISA relative to KRN7000. In kind it is functional, cell-based. An outline of the steps: as §3
For assay [6], the system named is Namalwa. The experiment in a line: Activation of Namalwa cell expressing CD1D-TCR in human MAD11 cells assessed as TH1-mediated IFN-gamma secretion after 6 hrs by ELISA relative to KRN7000. In kind it is cell-based. An outline of the steps: as §2
Assay [7] relates to Mus musculus. Description: Induction of CD1D-TCR-dependent NKT cell activation in C57BL/6J mouse assessed as IL-4 production at 100 ug/kg, ip relative to KRN7000. Format: functional. A digest of the protocol:
(§4)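 Female C57BL/6J mice, 6–8 weeks old, given 100 μg/kg glycolipid ip in 0.1 mL of 10% DMSO in 0.9% NaCl. Sera collected at several time points after injection; six mice per time point. Serum IFN-γ, IL-4 and TNF-α measured by ELISA. Time courses compared as area under the curve against KRN7000.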

In assay [8] the test system is Mus musculus. The experiment in a line: Induction of CD1D-TCR-dependent NKT cell activation in C57BL/6J mouse assessed as TNF-alpha production at 100 ug/kg, ip relative to KRN7000. In kind it is functional. A digest of the protocol: as §4
Assay [9] deals with Mus musculus. The experiment in a line: Induction of CD1D-TCR-dependent NKT cell activation in C57BL/6J mouse assessed as ratio of IFNgamma/IL-4 production at 100 ug/kg, ip relative to KRN7000. In kind it is functional. A digest of the protocol:
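Female C57BL/6J mice, 6–8 weeks old, received 100 μg/kg ip in 0.1 mL of 10% DMSO/0.9% NaCl. Serial serum samples were taken, six mice per time point. IFN-γ and IL-4 were measured by ELISA, and the ratio of AUC IFN-γ to AUC IL-4 was computed.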

Assay [10] has as its system Mus musculus. Description: Induction of CD1D-TCR-dependent NKT cell activation in C57BL/6J mouse assessed as IFN-gamma production at 100 ug/kg, ip measured after 8 hrs relative to KRN7000. In kind it is functional. An outline of the steps:
as §4

Assay [11] has as its system Mus musculus. Description: Induction of CD1D-TCR-dependent NKT cell activation in C57BL/6J mouse assessed as IFN-gamma production at 100 ug/kg, ip relative to KRN7000. Format: functional. An outline of the steps:
as §4

`CCCCCCCCCCCCCCCCCCCCCCCCCC(=O)N[C@@H](CO[C@H]1O[C@H](CO)[C@H](O)[C@H](O)[C@H]1O)[C@H](O)[C@H](O)CCCCCCCCCCCCCC`: the outcome in the assay on MAD11 [1], in the assay with Namalwa [2], in the assay on MAD11 [3], in the assay on Namalwa [4], in the assay with MAD11 [5] and with Namalwa [6] was Active.

Consider `CCCCCCCCCCCCCCCCCCCCCCCCCC(=O)N[C@@H](CO[C@H]1O[C@H](CO)[C@H](O)[C@H](O)[C@H]1O)C(F)(F)CCCCCCCCCCCCCCC`, for which the outcome in the assay on MAD11 [1], in the assay on Namalwa [2], with MAD11 [3], with Namalwa [4], with MAD11 [5] and in the assay on Namalwa [6] was Active. Further, the result with Mus musculus [10] was Active. For the same molecule, the Ratio was determined as 0.35 in the assay on Mus musculus [7] and 1.31 in the assay with Mus musculus [9]. Moreover, in the assay with Mus musculus [8], the Activity is listed as 32%.

As for `CCCCCCCCCCCCCCCCCCCCCCCCCC(=O)N[C@@H](CO[C@H]1O[C@H](CO)[C@H](O)[C@H](O)[C@H]1O)[C@H](F)CCCCCCCCCCCCCC`, the outcome in the assay with MAD11 [1], with Namalwa [2], in the assay with MAD11 [3], with Namalwa [4], with MAD11 [5] and in the assay with Namalwa [6] was Active. The Ratio is 0.35 with Mus musculus [7] and 0.78 with Mus musculus [9]. The Activity was determined as 23% with Mus musculus [8] and 30% in the assay on Mus musculus [10].

Turning to `CCCCCCCCCCCCCCCCCCCCCCCCCC(=O)N[C@H](CCCCCCCCCCCCCCC)CO[C@H]1O[C@H](CO)[C@H](O)[C@H](O)[C@H]1O`, the outcome in the assay with MAD11 [1], in the assay on Namalwa [2], in the assay with MAD11 [3], with Namalwa [4], in the assay with MAD11 [5] and with Namalwa [6] was Active. Besides, the Ratio came to 0.35 with Mus musculus [7] and 1.86 in the assay on Mus musculus [9]. Also, the Activity with Mus musculus [11] is reported as 70%; with Mus musculus [8], 40%.
